Results: ChEMBL document CHEMBL3414559, “Novel C-4 heteroaryl 13-cis-retinamide Mnk/AR degrading agents inhibit cell proliferation and migration and induce apoptosis in human breast and prostate cancer cells and suppress growth of MDA-MB-231 human breast and CWR22Rv1 human prostate tumor xenografts in mice” (J Med Chem, 2015)

Assays:
Type in all cases: functional
[1] = tested on: MCF7; assay: Growth inhibition of human MCF7 cells by MTT assay
Summary of the method: (§1)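 Cells grown in RPMI 1640 with 10% FBS, plated at 2500 cells/well, treated across a dose range; growth read by MTT. GI50 taken from dose–response curves by nonlinear regression, at least three independent experiments.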

[2] = tested on: MDA-MB-231; assay: Growth inhibition of human MDA-MB-231 cells by MTT assay; summary of the method: as §1
[3] = tested on: MDA-MB-468; assay: Growth inhibition of human MDA-MB-468 cells by MTT assay; summary of the method: as §1
[4] = Growth inhibition of human SKBR3 cells by MTT assay; conditions: SK-BR-3; summary of the method: as §1

Structure (SMILES)	GI50 [1]	GI50 [2]	GI50 [3]	GI50 [4]
CC1=C(/C=C/C(C)=C/C=C/C(C)=C\C(=O)Nc2ccccc2)C(C)(C)CC=C1c1cncnc1	7.01 µM	26.9 µM	22.9 µM	31 µM
CC1=C(/C=C/C(C)=C/C=C/C(C)=C\C(=O)NCCc2ccc(O)cc2)C(C)(C)CC=C1c1cncnc1	2.96 µM	14.5 µM	23.4 µM	24 µM
CC1=C(/C=C/C(C)=C/C=C/C(C)=C\C(=O)NCCc2ccc(O)cc2)C(C)(C)CC=C1c1cccnc1	8.75 µM	26.9 µM	50.1 µM	42.2 µM
CC(=O)C1=C(O)C=C2Oc3c(C(N)=O)c(O)cc(O)c3[C@@]2(C)C1=O		43.6 µM	47.9 µM	26 µM

The remaining compounds from weak to strong by GI50 [2], led by results:

GI50 [1]	GI50 [2]	GI50 [3]	Structure (SMILES)	GI50 [4]
8.32 µM	25.1 µM	39.8 µM	CC1=C(/C=C/C(C)=C/C=C/C(C)=C\C(=O)Nc2ccccc2)C(C)(C)CC=C1c1cccnc1	47.4 µM
4.96 µM	11.5 µM	19.1 µM	CC1=C(/C=C/C(C)=C/C=C/C(C)=C\C(=O)NCc2ccc(O)cc2)C(C)(C)CC=C1c1cncnc1	11.5 µM
4.65 µM	11.1 µM	6.02 µM	CC1=C(/C=C/C(C)=C/C=C/C(C)=C/C(=O)Nc2ccc(O)cc2)C(C)(C)CCC1 [FENRETINIDE]	3.98 µM
1.81 µM	1.65 µM	3.09 µM	CC1=C(/C=C/C(C)=C/C=C/C(C)=C\C(=O)NCc2cccc(F)c2)C(C)(C)CCC1n1ccnc1 (stereo not given)	4.24 µM
1.93 µM	1.41 µM	2.45 µM	CC1=C(/C=C/C(C)=C/C=C/C(C)=C\C(=O)NCc2ccc(F)cc2)C(C)(C)CCC1n1ccnc1 (stereo not given)	5.5 µM
